From PMC3356098 (Frontiers in Endocrinology, 2012)

Target: RXFP2 (Homo sapiens, UniProt Q8WXD0)
Type: cell-based
Details: for agonist/antagonist character at RXFP2 (in words): cAMP reporter gene assay
Procedure, shortened: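 HEK-293T cells were co-transfected in 96-well format with RXFP2 and a pCRE–β-galactosidase reporter plasmid. They were exposed to increasing concentrations of test peptide for 6 h, then the medium was aspirated and the cells frozen at −80°C overnight before β-galactosidase was measured. Signals were normalised to the maximal native INSL3 response. Triplicates were run in three experiments, with pEC50 from a variable-slope sigmoidal fit.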

Sequence of RXFP2 (Q8WXD0 whole entry): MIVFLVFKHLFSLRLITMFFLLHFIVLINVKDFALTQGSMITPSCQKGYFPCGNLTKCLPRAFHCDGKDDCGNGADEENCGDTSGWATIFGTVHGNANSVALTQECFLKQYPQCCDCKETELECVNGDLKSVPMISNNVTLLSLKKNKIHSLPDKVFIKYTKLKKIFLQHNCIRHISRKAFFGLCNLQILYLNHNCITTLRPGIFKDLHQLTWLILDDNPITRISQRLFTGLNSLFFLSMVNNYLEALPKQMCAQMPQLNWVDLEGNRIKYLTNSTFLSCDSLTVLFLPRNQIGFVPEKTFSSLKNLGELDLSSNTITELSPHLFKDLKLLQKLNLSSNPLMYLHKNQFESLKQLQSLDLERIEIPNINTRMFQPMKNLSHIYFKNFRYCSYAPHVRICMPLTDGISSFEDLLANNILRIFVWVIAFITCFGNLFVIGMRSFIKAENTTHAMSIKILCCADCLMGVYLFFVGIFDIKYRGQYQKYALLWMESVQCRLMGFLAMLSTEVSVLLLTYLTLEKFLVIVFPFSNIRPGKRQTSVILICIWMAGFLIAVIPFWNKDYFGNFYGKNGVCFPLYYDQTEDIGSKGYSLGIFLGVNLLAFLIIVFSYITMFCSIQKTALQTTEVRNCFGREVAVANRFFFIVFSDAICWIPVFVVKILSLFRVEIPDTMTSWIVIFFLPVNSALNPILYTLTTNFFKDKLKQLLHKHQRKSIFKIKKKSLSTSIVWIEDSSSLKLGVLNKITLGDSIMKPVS

agonist/antagonist character at RXFP2 (in words) | ability to stimulate cAMP activity in RXFP2 expressing cells (in concentrations up to 1 μM) | SMILES
partial agonist |  | CSCC[C@H](NC(=O)[C@H](CCC(=O)O)NC(=O)[C@@H]1CCCN1C(=O)[C@@H](NC(=O)[C@@H]1CCCN1)[C@@H](C)O)C(=O)N[C@@H](CCCNC(=N)N)C(=O)N[C@@H](CCC(=O)O)C(=O)N[C@@H](CCCCN)C(=O)N[C@@H](CC(C)C)C(=O)N[C@H]1CSSC[C@@H]2NC(=O)[C@@H](NC(=O)[C@H](CCCCN)NC(=O)[C@H](CC(N)=O)NC(=O)[C@H](C)NC(=O)[C@H](CC(C)C)NC(=O)[C@H](C)NC(=O)[C@H](CO)NC(=O)[C@H](Cc3ccc(O)cc3)NC(=O)[C@H](CC(C)C)NC(=O)[C@@H]3CCC(=O)N3)CSSC[C@H](NC(=O)CNC(=O)[C@H](C(C)C)NC(=O)[C@H](Cc3c[nH]cn3)NC2=O)C(=O)N[C@@H]([C@@H](C)O)C(=O)N[C@@H](CCCCN)C(=O)N[C@@H](CCCNC(=N)N)C(=O)N[C@@H](CO)C(=O)N[C@@H](CC(C)C)C(=O)N[C@@H](C)C(=O)N[C@@H](CCCNC(=N)N)C(=O)N[C@@H](Cc2ccccc2)C(=O)N[C@H](C(=O)O)CSSC[C@@H](C(=O)NCC(=O)NCC(=O)N2CCC[C@H]2C(=O)N[C@@H](CCCNC(=N)N)C(=O)N[C@@H](Cc2c[nH]c3ccccc23)C(=O)N[C@@H](CO)C(=O)N[C@H](C(=O)N[C@@H](CCC(=O)O)C(=O)N[C@@H](C)C(=O)O)[C@@H](C)O)NC(=O)[C@H](C(C)C)NC(=O)[C@H](CCCNC(=N)N)NC(=O)[C@H](C(C)C)NC(=O)[C@H](CC(C)C)NC(=O)[C@H](C)NC(=O)[C@H](CCCNC(=N)N)NC(=O)[C@H](C(C)C)NC(=O)[C@H](Cc2ccccc2)NC(=O)[C@H](Cc2c[nH]cn2)NC(=O)[C@H](Cc2c[nH]cn2)NC(=O)CNC1=O [H2-A/INSL3-B]
high affinity antagonists | unable to stimulate cAMP | CSCC[C@H](NC(=O)[C@H](CCC(=O)O)NC(=O)[C@@H]1CCCN1C(=O)[C@@H](NC(=O)[C@@H]1CCCN1)[C@@H](C)O)C(=O)N[C@@H](CCCNC(=N)N)C(=O)N[C@@H](CCC(=O)O)C(=O)N[C@@H](CCCCN)C(=O)N[C@@H](CC(C)C)C(=O)N[C@H]1CSSC[C@@H]2NC(=O)[C@@H](NC(=O)[C@H](CC(C)C)NC(=O)[C@@H](NC(=O)[C@H](CCC(N)=O)NC(=O)[C@H](CC(C)C)NC(=O)[C@H](CC(=O)O)NC(=O)[C@@H]3CCC(=O)N3)[C@@H](C)O)CSSC[C@H](NC(=O)CNC(=O)[C@H](CC(=O)O)NC(=O)[C@H]([C@@H](C)O)NC2=O)C(=O)N[C@@H](CO)C(=O)N[C@@H](CCSC)C(=O)N[C@@H]([C@@H](C)O)C(=O)N[C@@H](CC(=O)O)C(=O)N[C@@H](CC(C)C)C(=O)N[C@@H](CO)C(=O)N[C@@H](C)C(=O)N[C@@H](CC(C)C)C(=O)N[C@H](C(=O)O)CSSC[C@@H](C(=O)NCC(=O)NCC(=O)N2CCC[C@H]2C(=O)N[C@@H](CCCNC(=N)N)C(=O)N[C@@H](Cc2c[nH]c3ccccc23)C(=O)N[C@@H](CO)C(=O)N[C@H](C(=O)N[C@@H](CCC(=O)O)C(=O)N[C@@H](C)C(=O)O)[C@@H](C)O)NC(=O)[C@H](C(C)C)NC(=O)[C@H](CCCNC(=N)N)NC(=O)[C@H](C(C)C)NC(=O)[C@H](CC(C)C)NC(=O)[C@H](C)NC(=O)[C@H](CCCNC(=N)N)NC(=O)[C@H](C(C)C)NC(=O)[C@H](Cc2ccccc2)NC(=O)[C@H](Cc2c[nH]cn2)NC(=O)[C@H](Cc2c[nH]cn2)NC(=O)CNC1=O [INSL5-A/INSL3-B]
